Experimental data gathered from unrelated publications.
Compare with care: the assays were run in different laboratories.
TGFBR1: TGF-beta receptor type-1 (TGFBR1, Homo sapiens, UniProt P36897)
IRAK4: Interleukin-1 receptor-associated kinase 4 (IRAK4, Homo sapiens, UniProt Q9NWZ3)
CYP2D6: Cytochrome P450 2D6 (CYP2D6, Homo sapiens, UniProt P10635)
P2RY14: P2Y purinoceptor 14 (P2RY14, Homo sapiens, UniProt Q15391)

SMILES | target | test | system | setting | IC50
Cn1cc(-c2ccnc3ccccc23)c(-c2ccccn2)n1 | TGFBR1 | enzyme activity, inhibitor, radiometric | – | – | 0.75 µM
OCc1ccc(Nc2ncc(Cl)c(Nc3ccccc3-c3ncc[nH]3)n2)cc1 | IRAK4 | enzyme activity, inhibitor, radiometric | – | – | 0.0849 µM
NCC(=O)O | ltaE (Escherichia coli, UniProt P75823) | enzyme activity, inhibitor | – | – | 1900 µM
Cn1cc(C2=C(c3cn(CCCSC(=N)N)c4ccccc34)C(=O)NC2=O)c2ccccc21 | Homeodomain-interacting protein kinase 1 (HIPK1, Homo sapiens, UniProt Q86Z02) | enzyme activity, inhibitor | – | – | 2.9 µM
C=CCn1c(=O)c2cnc(Nc3ccc(N4CCN(C)CC4)cc3)nc2n1-c1ccc2c(n1)[C@@](O)(CC)CC2 | CYP2D6 | enzyme activity, inhibitor | – | – | 50 µM
CS(=O)(=NC#N)c1ccccc1Nc1nc(Nc2ccnc(CO)c2)ncc1Cl (stereo not shown) | IRAK4 | enzyme activity, inhibitor, radiometric | – | – | 0.0286 µM
CC(C)(C)NS(=O)(=O)c1cccc(C(=O)N2CC3(CCC4(CC4)CC3)c3cc(NS(C)(=O)=O)ccc32)c1 | Kinesin-like protein KIF11 (KIF11, Homo sapiens, UniProt P52732) | ATPase activity, inhibitor | – | – | > 100 µM
CC(C)OC(=O)[C@H](Cc1c[nH]c2ccccc12)NC(=O)c1ccco1 | P2RY14 | cAMP, antagonist | – | – | 0.0216 µM
CS(=O)(=O)c1ccccc1Nc1nc(Nc2ccnc(CO)c2)ncc1Cl | IRAK4 | enzyme activity, inhibitor, radiometric | – | – | 0.106 µM
O=C(N[C@@H](Cc1c[nH]c2ccccc12)C(=O)O)c1ccco1 | P2RY14 | cAMP, antagonist | – | – | 0.0234 µM
O=C(O)c1cc(-c2ccc(-n3nncc3CCOP(=O)(O)O)cc2)c2ccc(-c3ccc(C(F)(F)F)cc3)cc2c1 | P2RY14 | ligand displacement in cells, flow cytometry | – | – | 0.157 µM
Oc1ccccc1-c1n[nH]cc1-c1ccnc2ccccc12 | TGFBR1 | enzyme activity, inhibitor, radiometric | – | – | 7.4 µM
O=C(O)c1cc(-c2ccc(-c3ccc(Cl)s3)cc2)c2ccc(-c3ccc(C(F)(F)F)cc3)cc2c1 | P2RY14 | ligand displacement in cells, flow cytometry | – | – | 2.04 µM
CC(C)OC(=O)[C@H](Cc1c[nH]c2ccccc12)NC(=O)c1ccc2nccnc2c1 | P2RY14 | cAMP, antagonist | – | – | 0.0098 µM
CS(=O)(=NC#N)c1ccccc1Nc1nc(Nc2ccc(CO)nc2)ncc1Cl (stereo not shown) | IRAK4 | enzyme activity, inhibitor, radiometric | – | – | 0.0189 µM
Cc1ccc(OCC(=O)N[C@@H](Cc2c[nH]c3ccccc23)C(=O)OC(C)C)cc1 | CYP2D6 | enzyme activity, inhibitor | human, liver microsomes | 30 min | 27.4 µM
O=C(O)c1cc(-c2ccc(-n3cc(CCOP(=O)(O)O)nn3)cc2)c2ccc(-c3ccc(C(F)(F)F)cc3)cc2c1 | P2RY14 | ligand displacement in cells, flow cytometry | – | – | 1.34 µM
CNC(=O)c1ccccc1Nc1nc(Nc2ccc(CC(F)F)cc2)ncc1Cl | IRAK4 | enzyme activity, inhibitor, radiometric | – | – | 0.0748 µM
O=C(NO)c1ccc(Cn2cnc3c(Nc4ccc(Cl)cc4)ncnc32)cc1 | Histone deacetylase 3 (HDAC3, Homo sapiens, UniProt O15379) | enzyme activity, inhibitor, fluorescence | – | – | 0.0151 µM
CNC(=O)c1ccccc1Nc1nc(Nc2ccnc(CO)c2)ncc1Cl | IRAK4 | enzyme activity, inhibitor, radiometric | – | – | 0.0115 µM
COc1ccc(OCC(=O)N[C@@H](Cc2c[nH]c3ccccc23)C(=O)OC(C)C)cc1 | P2RY14 | cAMP, antagonist | – | – | 0.0156 µM
CNC(=O)c1ccccc1Nc1nc(Nc2ccc(CO)cc2)ncc1Cl | IRAK4 | enzyme activity, inhibitor, radiometric | – | – | 0.00249 µM
O=C(O)c1cc(-c2ccc(-c3ccncc3)cc2)c2ccc(-c3ccc(C(F)(F)F)cc3)cc2c1 | P2RY14 | ligand displacement in cells, flow cytometry | – | – | 0.0408 µM
C#Cc1cnc(Nc2ccc(CO)cc2)nc1Nc1ccccc1C(=O)NC | IRAK4 | enzyme activity, inhibitor, radiometric | – | – | 0.00051 µM
O=C(O)c1cc(-c2ccc(-n3ccnn3)cc2)cc(-n2cc(-c3ccc(C(F)(F)F)cc3)nn2)c1 | P2RY14 | ligand displacement in cells, flow cytometry | – | – | 2.03 µM
